Results from ChEMBL document CHEMBL5058577, “EUbOPEN Chemogenomics Library 2 (Multiplex)” (2022).

Tested on: Fibroblast
Test: Multiplex assay against human fibroblast
Format: toxicity, cell-based
Summary of the method: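 Four dyes were applied at seeding to live cells: Hoechst33342, BioTracker Green Microtubule Cytoskeleton Dye, MitoTracker Red and Annexin V Alexa Fluor 680. Imaging after compound addition used a CQ1 microscope at 37°C and 5% CO2. CellPathfinder machine-learning gating then sorted cells into Hoechst high-intensity objects or normal cells, normal cells into healthy, pyknosed or fragmented nuclei, and pyknosed cells into mitotic or apoptotic, with tubulin, mitochondrial-mass and membrane-permeability phenotypes given as per cents of healthy-nucleus cells.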

[1] = 12 h, 1 µM, compound concentration 1 uM, replicate 1
[2] = 12 h, 1 µM, compound concentration 1 uM, replicate 2
[3] = 12 h, 10 µM, compound concentration 10 uM, replicate 1
[4] = 12 h, 10 µM, compound concentration 10 uM, replicate 2
[5] = 24 h, 1 µM, compound concentration 1 uM, replicate 1
[6] = 24 h, 1 µM, compound concentration 1 uM, replicate 2
[7] = 24 h, 10 µM, compound concentration 10 uM, replicate 1
[8] = 24 h, 10 µM, compound concentration 10 uM, replicate 2
[9] = 48 h, 1 µM, compound concentration 1 uM, replicate 1
[10] = 48 h, 1 µM, compound concentration 1 uM, replicate 2
[11] = 48 h, 10 µM, compound concentration 10 uM, replicate 1
[12] = 48 h, 10 µM, compound concentration 10 uM, replicate 2

## CCNC1(C(N)=O)CCN(c2ncnc3c2nc(-c2ccccc2Cl)n3-c2ccc(Cl)cc2)CC1 [OTENABANT]
[1]
  Population Apoptotic (%): 26%
  Population Fragmented Nuclei (%): 19%
  Population Healthy Nuclei (%): 63%
  Population Hoechst High Intensity Objects (%): 6%
  Population Membrane Permeable-Phenotype (%): 1%
  Population Mitochondria Different-Phenotype (%): 7%
  Population Mitotic Cells (%): 73%
  Population Normal (%): 93%
  Population Pyknosed Nuclei (%): 17%
  Population Tubulin-Different-Phenotype (%): 44%
  Total Cell Count: 161
[2]
  Population Apoptotic (%): 37%
  Population Fragmented Nuclei (%): 25%
  Population Healthy Nuclei (%): 48%
  Population Hoechst High Intensity Objects (%): 2%
  Population Membrane Permeable-Phenotype (%): 6%
  Population Mitochondria Different-Phenotype (%): 10%
  Population Mitotic Cells (%): 62%
  Population Normal (%): 97%
  Population Pyknosed Nuclei (%): 26%
  Population Tubulin-Different-Phenotype (%): 50%
  Total Cell Count: 156
[3]
  Population Apoptotic (%): 57%
  Population Fragmented Nuclei (%): 22%
  Population Healthy Nuclei (%): 64%
  Population Hoechst High Intensity Objects (%): 4%
  Population Membrane Permeable-Phenotype (%): 0%
  Population Mitochondria Different-Phenotype (%): 16%
  Population Mitotic Cells (%): 42%
  Population Normal (%): 95%
  Population Pyknosed Nuclei (%): 12%
  Population Tubulin-Different-Phenotype (%): 90%
  Total Cell Count: 170
[4]
  Population Apoptotic (%): 40%
  Population Fragmented Nuclei (%): 30%
  Population Healthy Nuclei (%): 48%
  Population Hoechst High Intensity Objects (%): 3%
  Population Membrane Permeable-Phenotype (%): 12%
  Population Mitochondria Different-Phenotype (%): 18%
  Population Mitotic Cells (%): 59%
  Population Normal (%): 96%
  Population Pyknosed Nuclei (%): 21%
  Population Tubulin-Different-Phenotype (%): 87%
  Total Cell Count: 216
[5]
  Population Apoptotic (%): 26%
  Population Fragmented Nuclei (%): 17%
  Population Healthy Nuclei (%): 66%
  Population Hoechst High Intensity Objects (%): 4%
  Population Membrane Permeable-Phenotype (%): 0%
  Population Mitochondria Different-Phenotype (%): 8%
  Population Mitotic Cells (%): 73%
  Population Normal (%): 95%
  Population Pyknosed Nuclei (%): 15%
  Population Tubulin-Different-Phenotype (%): 44%
  Total Cell Count: 154
[6]
  Population Apoptotic (%): 34%
  Population Fragmented Nuclei (%): 27%
  Population Healthy Nuclei (%): 43%
  Population Hoechst High Intensity Objects (%): 5%
  Population Membrane Permeable-Phenotype (%): 9%
  Population Mitochondria Different-Phenotype (%): 14%
  Population Mitotic Cells (%): 65%
  Population Normal (%): 94%
  Population Pyknosed Nuclei (%): 29%
  Population Tubulin-Different-Phenotype (%): 57%
  Total Cell Count: 155
[7]
  Population Apoptotic (%): 54%
  Population Fragmented Nuclei (%): 22%
  Population Healthy Nuclei (%): 64%
  Population Hoechst High Intensity Objects (%): 2%
  Population Membrane Permeable-Phenotype (%): 0%
  Population Mitochondria Different-Phenotype (%): 37%
  Population Mitotic Cells (%): 45%
  Population Normal (%): 97%
  Population Pyknosed Nuclei (%): 12%
  Population Tubulin-Different-Phenotype (%): 96%
  Total Cell Count: 174
[8]
  Population Fragmented Nuclei (%): 37%
  Population Healthy Nuclei (%): 48%
  Population Hoechst High Intensity Objects (%): 5%
  Population Membrane Permeable-Phenotype (%): 7%
  Population Mitochondria Different-Phenotype (%): 30%
  Population Normal (%): 94%
  Population Pyknosed Nuclei (%): 13%
  Population Tubulin-Different-Phenotype (%): 88%
  Total Cell Count: 235
[9]
  Population Apoptotic (%): 68%
  Population Fragmented Nuclei (%): 18%
  Population Healthy Nuclei (%): 69%
  Population Hoechst High Intensity Objects (%): 8%
  Population Membrane Permeable-Phenotype (%): 0%
  Population Mitochondria Different-Phenotype (%): 3%
  Population Mitotic Cells (%): 31%
  Population Normal (%): 91%
  Population Pyknosed Nuclei (%): 12%
  Population Tubulin-Different-Phenotype (%): 41%
  Total Cell Count: 167
[10]
  Population Apoptotic (%): 59%
  Population Fragmented Nuclei (%): 33%
  Population Healthy Nuclei (%): 42%
  Population Hoechst High Intensity Objects (%): 5%
  Population Membrane Permeable-Phenotype (%): 13%
  Population Mitochondria Different-Phenotype (%): 18%
  Population Mitotic Cells (%): 40%
  Population Normal (%): 94%
  Population Pyknosed Nuclei (%): 23%
  Population Tubulin-Different-Phenotype (%): 72%
  Total Cell Count: 143
[11]
  Population Apoptotic (%): 78%
  Population Fragmented Nuclei (%): 30%
  Population Healthy Nuclei (%): 61%
  Population Hoechst High Intensity Objects (%): 8%
  Population Membrane Permeable-Phenotype (%): 0%
  Population Mitochondria Different-Phenotype (%): 49%
  Population Mitotic Cells (%): 21%
  Population Normal (%): 91%
  Population Pyknosed Nuclei (%): 8%
  Population Tubulin-Different-Phenotype (%): 92%
  Total Cell Count: 187
[12]
  Population Apoptotic (%): 61%
  Population Fragmented Nuclei (%): 46%
  Population Healthy Nuclei (%): 47%
  Population Hoechst High Intensity Objects (%): 2%
  Population Membrane Permeable-Phenotype (%): 7%
  Population Mitochondria Different-Phenotype (%): 26%
  Population Mitotic Cells (%): 38%
  Population Normal (%): 97%
  Population Pyknosed Nuclei (%): 6%
  Population Tubulin-Different-Phenotype (%): 89%
  Total Cell Count: 299
